This is an account of results in ChEMBL document CHEMBL1146768, “Orally active factor Xa inhibitors: 4,5,6,7-tetrahydrothiazolo[5,4-c]pyridine derivatives” (Bioorg Med Chem Lett, 2004).

Usually IC50 stands for the point on the concentration scale where inhibition reaches its midpoint.

The species entered for one assay is Homo sapiens. As to the kind of experiment: Anti-coagulant activity in human plasma were evaluated with the plasma clotting time doubling concentration. In kind it is functional, cell-free.
In the next assay the target is Prothrombin (Homo sapiens, UniProt P00734). Description: In vitro inhibitory activity against human thrombin.
The next assay concerns the target Coagulation factor X (Homo sapiens, UniProt P00742). Description: In vitro inhibitory activity against human Coagulation factor X.
In assay [1] the test system is Rattus norvegicus. Description: Ex vivo anti-coagulant activity at 3 hr after oral administration of 30 mg/kg to rats perorally. In kind it is functional.
In assay [2] the test system is Rattus norvegicus. Description: Ex vivo anti-fXa activity at 3 hr after oral administration of 30 mg/kg to rats perorally. Type of assay: functional. A digest of the protocol:
(§1)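 Male Wistar rats, fasted overnight, dosed by stomach tube with compound in 0.5% (w/v) methylcellulose; controls got vehicle alone. Blood drawn into trisodium citrate under halothane anaesthesia at set times, and platelet-poor plasma prepared.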

Assay [3] concerns Rattus norvegicus. As to the kind of experiment: Ex vivo anti-coagulant activity at 1 hr after oral administration of 30 mg/kg to rats perorally. In kind it is functional.
In assay [4] the test system is Rattus norvegicus. As to the kind of experiment: Ex vivo anti-fXa activity at 6 hr after oral administration of 30 mg/kg to rats perorally. In kind it is functional. The essentials:
as §1

The subject of assay [5] is Rattus norvegicus. As to the kind of experiment: Ex vivo anti-fXa activity at 1 hr after oral administration of 30 mg/kg to rats perorally. In kind it is functional. The essentials: as §1
For assay [6], the system named is Rattus norvegicus. Description: Ex vivo anti-coagulant activity at 6 hr after oral administration of 30 mg/kg to rats perorally. Type of assay: functional.

SMILES strings stand for the structures.

Chain of Coagulation factor X (P00742 41-179 limits assumed): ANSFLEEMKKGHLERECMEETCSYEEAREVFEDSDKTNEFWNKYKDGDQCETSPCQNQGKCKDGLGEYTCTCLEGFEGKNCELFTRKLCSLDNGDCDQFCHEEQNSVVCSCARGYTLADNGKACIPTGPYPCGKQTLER
Chain of Coagulation factor X (P00742 235-488 limits assumed): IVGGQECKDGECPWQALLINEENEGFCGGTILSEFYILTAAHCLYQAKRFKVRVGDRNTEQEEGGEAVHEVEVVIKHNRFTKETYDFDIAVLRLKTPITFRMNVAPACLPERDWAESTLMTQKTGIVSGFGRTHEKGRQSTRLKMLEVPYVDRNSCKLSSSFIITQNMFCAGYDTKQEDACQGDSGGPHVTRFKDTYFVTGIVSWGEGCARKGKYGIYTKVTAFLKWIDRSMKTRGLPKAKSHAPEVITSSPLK

In turn, `CN1CCc2nc(C(=O)N3CCN(S(=O)(=O)c4ccc5cc(Cl)ccc5c4)CC3C(=O)NCC(=O)N3CCOCC3)sc2C1` (stereo not given) gave a Concentration in the assay filed under Homo sapiens of 2.1 µM. In addition, the IC50 was determined as 1000 nM on Prothrombin and 25 nM against Coagulation factor X.

On to `C[N+]1(C)CCc2nc(C(=O)N3CCN(S(=O)(=O)c4ccc5cc(Cl)ccc5c4)CC3)sc2C1`, for which, in the assay listed under Homo sapiens, the Concentration turned out to be 0.8 µM. In addition, the half-inhibitory concentration (IC50) at Prothrombin was 3200 nM; against Coagulation factor X, 7.8 nM.

Consider `O=C(c1nc2c(s1)CNCC2)N1CCN(S(=O)(=O)c2ccc3cc(Cl)ccc3c2)CC1`, for which the Concentration in the assay listed under Homo sapiens is 11.2 µM. The IC50 at Prothrombin is 2900 nM; against Coagulation factor X, 60 nM.

Turning to `CNC(=O)C1CN(S(=O)(=O)c2ccc3cc(Cl)ccc3c2)CCN1C(=O)c1nc2c(s1)CN(C)CC2` (stereo not given), the Prolongation effect in the assay on Rattus norvegicus [1] was determined as 1.14; in the assay on Rattus norvegicus [3], 1.35; in the assay with Rattus norvegicus [6] it was 1.04. The results for the Anti-fXa activity in the assay with Rattus norvegicus [2], in the assay with Rattus norvegicus [4] and in the assay with Rattus norvegicus [5] were 73.7%, 23.5% and 89.5%, respectively. The Concentration in the assay listed under Homo sapiens is 3 µM. In addition, the results for the IC50 on Prothrombin and on Coagulation factor X were 1350 nM and 27 nM, respectively.

Turning to `CN1CCc2nc(C(=O)N3CCN(S(=O)(=O)c4ccc5cc(Cl)ccc5c4)CC3C(=O)NCc3ccccc3)sc2C1` (stereo not given), the half-maximal inhibitory concentration (IC50) was 1300 nM against Prothrombin and 640 nM on Coagulation factor X.

Compound `CN1CCc2nc(C(=O)N3CCN(S(=O)(=O)c4ccc5cc(Cl)ccc5c4)CC3C(=O)N(C)C)sc2C1` (stereo not given) registered a Concentration in the assay listed under Homo sapiens of 7 µM. The concentration for half-maximal inhibition (IC50) at Prothrombin amounted to 6000 nM; against Coagulation factor X, 130 nM.

The compound `CN1CCc2nc(C(=O)N3CCN(S(=O)(=O)c4ccc5cc(Cl)ccc5c4)CC3)sc2C1` had a Concentration in the assay listed under Homo sapiens of 6 µM. For the same compound, the 50% inhibitory concentration (IC50) at Prothrombin stood at 560 nM; at Coagulation factor X, 22 nM.

The compound `CN1CCc2nc(C(=O)N3CCN(S(=O)(=O)c4ccc5cc(Cl)ccc5c4)CC3C(=O)NCC(N)=O)sc2C1` (stereo not given) registered a Concentration in the assay listed under Homo sapiens of 3.8 µM. In addition, the IC50 against Prothrombin came to 880 nM; at Coagulation factor X, 23 nM.

With `CN1CCc2nc(C(=O)N3CCN(S(=O)(=O)c4ccc5cc(Cl)ccc5c4)CC3C(N)=O)sc2C1` (stereo not given), the Prolongation effect amounted to 1.09 in the assay on Rattus norvegicus [1], 1.13 with Rattus norvegicus [3] and 1.05 with Rattus norvegicus [6]. Besides, the Anti-fXa activity came out at 55.8% in the assay on Rattus norvegicus [2], 24.7% in the assay on Rattus norvegicus [4] and 67.4% with Rattus norvegicus [5]. In the assay listed under Homo sapiens, this compound gave a Concentration of 4.4 µM. Also, on Prothrombin, the 50% inhibitory concentration (IC50) worked out at 1000 nM.

In the assay filed under Homo sapiens, `CC(C)NC(=O)C1CN(S(=O)(=O)c2ccc3cc(Cl)ccc3c2)CCN1C(=O)c1nc2c(s1)CN(C)CC2` (stereo not given) came in with a Concentration of 8.8 µM. Further, the IC50 at Prothrombin stood at 820 nM; against Coagulation factor X, 45 nM.
